Test results taken from ChEMBL document CHEMBL1124747, “Properties of the nucleic acid photoaffinity labeling agent 3-azidoamsacrine” (J Med Chem, 1990).

Key:
[1] = Mean value of mutation induction for L5178Y cells was evaluated at dose 0.005 mg/mL in light-I condition (expt-I); assay type: functional, Mus musculus
In short: (§1)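 L5178Y suspension cells (3 × 10^6/mL, 5% CO2, 37 °C, shaking) exposed 20 h without activating enzyme; light arm irradiated 6.5 min (Hg lamp, <340 nm filtered). Cells washed, grown 24 h more and kept at 3 × 10^5/mL. Viability from 200 cells in soft agar; TFT (0.1 mg/mL) resistant colonies from 10^6 cells in triplicate dishes, counted at 10 days.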

[2] = Mean value of mutation induction for L5178Y cells was evaluated at dose 0.008 mg/mL in light-II condition (expt-I); assay type: functional, Mus musculus; in short: as §1
[3] = Induction frequency for L5178Y cells was evaluated at dose 0.005 mg/mL in dark condition (expt-II); assay type: functional, Mus musculus; in short: as §1
[4] = Ability to block cleavage of GCC/GGC site in NaeI enzyme with the light activated test compound/DNA ratio 1:8(no. of sites=4); += light activation
In short: (§2)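 pBR322 plasmid mixed with drug at 0.015, 0.12 or 0.48 mM (drug:DNA 1:8, 1:1 or 4:1), equilibrated on ice 30 min in the dark in 5 mM potassium phosphate pH 5.5, then irradiated 1 h with a medium-pressure Hg lamp (<340 nm filtered); dark set kept as control. Digested overnight with 10× excess enzyme plus DTT; fragments resolved on 1.2% agarose in TBE.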

[5] = Relative toxicity against mammalian L5178Y cells at dose 0.005 mg/mL in dark condition (expt-II); assay type: functional, Mus musculus
In short: (§3)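 L5178Y mouse cells in suspension, 3 × 10^6 cells/mL, were exposed for 20 h at 37 °C in a shaker at 150 rpm under 5% CO2, without an activating enzyme. Light arms were irradiated for 6.5 min with a medium-pressure Hg lamp filtered to remove light below 340 nm; dark arms were not. Toxicity was taken as the Coulter-counted density of treated cells versus solvent control.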

[6] = Ability to block cleavage of GCC/GGC site in NaeI enzyme with the light activated test compound/DNA ratio 4(no. of sites=4); += light activation; in short: as §2
[7] = Viability of L5178Y cells was evaluated at dose 0.005 mg/mL in dark condition (expt-II); assay type: functional, Mus musculus
In short: (§4)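 L5178Y cells were exposed for 20 h at 3 × 10^6 cells/mL. Light arms then received 6.5 min of Hg-lamp irradiation filtered to remove light below 340 nm. Cells were washed twice in Fischer's medium, grown a further 24 h and held at 3 × 10^5 cells/mL. For viability, 200 cells were plated in soft-agar cloning medium in triplicate dishes, and colonies were counted by an automated counter after 10 days.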

[8] = Relative toxicity against mammalian L5178Y cells at dose 0.005 mg/mL in dark-1 condition (expt-I); assay type: functional, Mus musculus; in short: as §3
[9] = Ability to block cleavage of G/GNCC site in Restriction endonuclease Sau961 with the light activated test compound/DNA ratio 4(no. of sites=15); += light activation; in short: as §2
[10] = Mutation frequency for L5178Y cells was evaluated at dose 0.005 mg/mL in dark condition (expt-II); assay type: functional, Mus musculus; in short: as §1
[11] = Ability to block cleavage of G/ANTC site in Hinf1 enzyme with the light activated test compound/DNA ratio 4(no. of sites=10); += light activation; in short: as §2
[12] = Mutation frequency for L5178Y cells was evaluated at dose 0.008 mg/mL in dark-II condition (expt-I); assay type: functional, Mus musculus; in short: as §1
[13] = Ability to block cleavage of AG/CT site in AluI enzyme with the light activated test compound, DNA ratio 1:8(no. of sites=16); += light activation; in short: as §2
[14] = Ability to block cleavage of […] site in NciI enzyme with the light activated test compound/DNA ratio 4(no. of sites=10); += light activation; in short: as §2
[15] = Mutation frequency for L5178Y cells was evaluated at dose 0.005 mg/mL in light condition (expt-II); assay type: functional, Mus musculus; in short: as §1
[16] = Viability of L5178Y cells was evaluated at dose 0.005 mg/mL in dark-I condition (expt-I); assay type: functional, Mus musculus; in short: as §4
[17] = Relative toxicity against mammalian L5178Y cells at dose 0.008 mg/mL in light-2 condition (expt-I); assay type: functional, Mus musculus; in short: as §3
[18] = Half-life was evaluated in water in the absence of light; assay type: ADME
[19] = Ability to block cleavage of G/ANTC site in Hinf1 enzyme with the light activated test compound/DNA ratio 1(no. of sites=10); += light activation; in short: as §2
[20] = Viability of L5178Y cells was evaluated at dose 0.008 mg/mL in dark-II condition (expt-I); assay type: functional, Mus musculus; in short: as §4
[21] = Mutation frequency for L5178Y cells was evaluated at dose 0.005 mg/mL in light-I condition (expt-I); assay type: functional, Mus musculus; in short: as §1
[22] = Ability to block cleavage of GG/CC site in HaeIII enzyme with the light activated test compound/DNA ratio 1(no. of sites=22); += light activation; in short: as §2
[23] = Ability to block cleavage of C/CGG site in HpaII enzyme with the light activated test compound/DNA ratio 1:8(no. of sites=26); += light activation; in short: as §2
[24] = Ability to block cleavage of TTT/AAA site in DraI enzyme with the light activated test compound/DNA ratio 4(no. of sites=3); += light activation; in short: as §2
[25] = Mean value of mutation induction for L5178Y cells was evaluated at dose 0.005 mg/mL in dark condition (expt-II); assay type: functional, Mus musculus
In short: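 L5178Y cells in suspension culture, gassed with 5% CO2 in air, shaken at 150 rpm, 37 °C. Cells at 3 × 10^6/mL were dosed for 20 h, unirradiated and without activating enzyme, then washed twice in Fop and grown 24 h more. TFT-resistant mutants came from 10^6 cells plated in three dishes of cloning medium with 0.1 mg/mL TFT, colonies counted at 10 days; frequency expressed ×10^6.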

[26] = Mean value of mutation induction for L5178Y cells was evaluated at dose 0.008 mg/mL in dark-II condition (expt-I); assay type: functional, Mus musculus; in short: as §1
[27] = Relative mutation induction for L5178Y cells was evaluated at dose 0.008 mg/mL in dark-II condition (expt-I); assay type: functional, Mus musculus
[28] = Relative toxicity against mammalian L5178Y cells at dose 0.005 mg/mL in light-1 condition (expt-I); assay type: functional, Mus musculus; in short: as §3
[29] = Ability to block cleavage of G/ANTC site in Hinf1 enzyme with the light activated test compound/DNA ratio 1:8(no. of sites=10); += light activation; in short: as §2

## COc1cc(NS(C)(=O)=O)ccc1Nc1c2ccccc2nc2cc(N=[N+]=[N-])ccc12.Cl
[1]
  Mean value: 123.7
[2]
  Mean value: 0
[3]
  Induced frequency: 366
[4]
  Blockage activity: Light activation
[5]
  Relative toxicity: 65
[6]
  Blockage activity: Light activation
[7]
  Viability: 37.7
[8]
  Relative toxicity: 69
[9]
  Blockage activity: Light activation
[10]
  Mutation frequency: 504 10e6 F
[11]
  Blockage activity: Light activation
[12]
  Mutation frequency: 565 10e6 F
[13]
  Blockage activity: Light activation
[14]
  Blockage activity: Light activation
[15]
  Mutation frequency: 640 10e6 F
[16]
  Viability: 66.7
[17]
  Relative toxicity: 55
[18]
  half-life: > 14 days
[19]
  Blockage activity: Light activation
[20]
  Viability: 22.3
[21]
  Mutation frequency: 434 10e6 F
[22]
  Blockage activity: Light activation
[23]
  Blockage activity: Light activation
[24]
  Blockage activity: Light activation
[25]
  Mean value: 95
[26]
  Mean value: 63
[27]
  Relative activity: 23
[28]
  Relative toxicity: 69
[29]
  Blockage activity: Light activation
